Results published in ChEMBL document CHEMBL3784969, “Pharmacokinetics of flutamide in patients with renal insufficiency” (Br J Clin Pharmacol, 1999).

Key:
[1] = system: Homo sapiens; assay: AUClast in patient (3 patients) with renal insufficiency at 250 mg, po assessed as hydroxy flutamide administered as single dose by gas chromatography; type: ADME, organism-based; design: dose 250 mg, time 0 - last, route oral; details: in vivo
[2] = Tmax in patient (4 patients) with renal insufficiency at 250 mg, po administered as single dose by gas chromatography; type: ADME, organism-based; details: human, in vivo
Outline: (§1)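 Males grouped by 24 h CLcr normalised to body surface area (>80, 50–80, 30–49, 5–29 ml min−1 1.73 m−2), fasted 10 h pre-dose and 4 h post-dose, given a single oral 250 mg flutamide dose. Plasma sampled 0–96 h; urine collected in blocks to 96 h. Flutamide and hydroxyflutamide measured by GC with electron-capture detection. Renal CL = Ae(0,96 h)/AUC(0,96 h); t1/2 = 0.693/λz.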

[3] = AUC (0 to 24 hrs) in patient (4 patients) with renal insufficiency at 250 mg, po administered as single dose by gas chromatography; type: ADME, organism-based; design: dose 250 mg, time < 24 hr, route oral; details: human, in vivo
[4] = system: Homo sapiens; assay: Tmax in patient (4 patients) with renal insufficiency assessed as hydroxy flutamide at 250 mg, po administered as single dose by gas chromatography; type: ADME, organism-based; details: in vivo; outline: as §1
[5] = system: Homo sapiens; assay: AUC (0 to 24 hrs) in patient (4 patients) with renal insufficiency assessed as hydroxy flutamide at 250 mg, po administered as single dose by gas chromatography; type: ADME, organism-based; design: dose 250 mg, time < 24 hr, route oral; details: in vivo
[6] = system: Homo sapiens; assay: AUC (0 to infinity) in patient (4 patients) with renal insufficiency at 250 mg, po assessed as hydroxy flutamide administered as single dose by gas chromatography; type: ADME, organism-based; design: dose 250 mg, time infinity, route oral; details: in vivo
[7] = system: Homo sapiens; assay: Final time point in terminal phase in patient (4 patients) with renal insufficiency assessed as hydroxy flutamide at 250 mg, po administered as single dose by gas chromatography; type: ADME, organism-based; details: in vivo; outline: as §1
[8] = Tmax in patient (6 patients) with renal insufficiency at 250 mg, po administered as single dose 4 hrs prior to hemodialysis treatment measured at starting time of dialysis and post dialysis treatment by gas chromatography; type: ADME, organism-based; details: human, in vivo
Outline: (§2)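 Group V haemodialysis males (CLcr <5 ml min−1 1.73 m−2). Single oral 250 mg flutamide (two 125 mg capsules) right after HD; after 14-day washout, same dose 4 h before HD lasting 2–4 h. Venous samples to 48 h, arterial/venous during HD, dialysate in hourly blocks. GC with 63Ni electron-capture detection. CL(HD) = dialysate Ae(HD)/arterial AUC(HD); renal CL = Ae(0,48)/AUC(0,48 h).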

[9] = Drug recovery in dialysate of patient (6 patients) with renal insufficiency at 250 mg, po administered as single dose 4 hrs prior to hemodialysis treatment measured during dialysis treatment by gas chromatography; type: ADME, organism-based; details: human, in vivo; outline: as §2
[10] = system: Homo sapiens; assay: Tmax in patient (6 patients) with renal insufficiency assessed as hydroxy flutamide at 250 mg, po administered as single dose 4 hrs prior to hemodialysis treatment measured at starting time of dialysis and post dialysis treatment by gas chromatography; type: ADME, organism-based; details: in vivo; outline: as §2
[11] = system: Homo sapiens; assay: AUC (0 to 24 hrs) in patient (6 patients) with renal insufficiency assessed as hydroxy flutamide at 250 mg, po administered as single dose 4 hrs prior to hemodialysis treatment measured at starting time of dialysis and post dialysis treatment by gas chromatography; type: ADME, organism-based; design: time < 24 hr, dose 250 mg, route oral; details: in vivo
[12] = system: Homo sapiens; assay: Final time point in terminal phase in patient (6 patients) with renal insufficiency assessed as hydroxy flutamide at 250 mg, po administered as single dose 4 hrs prior to hemodialysis treatment measured at starting time of dialysis and post dialysis treatment by gas chromatography; type: ADME, organism-based; details: in vivo; outline: as §2
[13] = system: Homo sapiens; assay: Terminal half life in patient (6 patients) with renal insufficiency assessed as hydroxy flutamide at 250 mg, po administered as single dose 4 hrs prior to hemodialysis treatment measured at starting time of dialysis and post dialysis treatment by gas chromatography; type: ADME, organism-based; details: in vivo; outline: as §2
[14] = system: Homo sapiens; assay: Clearance in patient (6 patients) with renal insufficiency assessed as hydroxy flutamide at 250 mg, po administered as single dose 4 hrs prior to hemodialysis treatment measured during dialysis treatment by gas chromatography; type: ADME, organism-based; details: in vivo; outline: as §2
[15] = Tmax in patient (6 patients) with renal insufficiency at 250 mg, po administered as single dose by gas chromatography; type: ADME, organism-based; details: human, in vivo; outline: as §1
[16] = AUC (0 to 96 hrs) in patient (6 patients) with renal insufficiency at 250 mg, po administered as single dose by gas chromatography; type: ADME, organism-based; design: dose 250 mg, time < 96 hr, route oral; details: human, in vivo
[17] = system: Homo sapiens; assay: Cmax in patient (6 patients) with renal insufficiency assessed as hydroxy flutamide at 250 mg, po administered as single dose by gas chromatography; type: ADME, organism-based; design: dose 250 mg, route oral; details: in vivo
[18] = system: Homo sapiens; assay: Final time point in terminal phase in patient (6 patients) with renal insufficiency assessed as hydroxy flutamide at 250 mg, po administered as single dose by gas chromatography; type: ADME, organism-based; details: in vivo; outline: as §1
[19] = system: Homo sapiens; assay: Renal clearance in patient (6 patients) with renal insufficiency assessed as hydroxy flutamide at 250 mg, po administered as single dose by gas chromatography; type: ADME, organism-based, Kidney; details: in vivo; outline: as §1
[20] = Cmax in patient (7 patients) with renal insufficiency at 250 mg, po administered as single dose by gas chromatography; type: ADME, organism-based; design: dose 250 mg, route oral; details: human, in vivo
[21] = Tmax in patient (7 patients) with renal insufficiency at 250 mg, po administered as single dose by gas chromatography; type: ADME, organism-based; details: human, in vivo; outline: as §1
[22] = AUC (0 to 96 hrs) in patient (7 patients) with renal insufficiency at 250 mg, po administered as single dose by gas chromatography; type: ADME, organism-based; design: dose 250 mg, time < 96 hr, route oral; details: human, in vivo
[23] = system: Homo sapiens; assay: Toxicity in patient with renal insufficiency assessed as level of lactic dehydrogenase at 250 mg, po administered as single dose (reference value: 85 to 220 IU/l); type: organism-based; details: in vivo
Outline: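 Male subjects were grouped by creatinine clearance: normal renal function, graded impairment, or chronic haemodialysis. Each received a single oral dose as two 125 mg capsules while fasted. Serum lactic dehydrogenase was measured pre-dose and at follow-up and read against the 85–220 IU l−1 normal range.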

[24] = system: Homo sapiens; assay: Tmax in patient (7 patients) with renal insufficiency assessed as hydroxy flutamide at 250 mg, po administered as single dose by gas chromatography; type: ADME, organism-based; details: in vivo; outline: as §1
[25] = system: Homo sapiens; assay: AUC (0 to 24 hrs) in patient (7 patients) with renal insufficiency assessed as hydroxy flutamide at 250 mg, po administered as single dose by gas chromatography; type: ADME, organism-based; design: dose 250 mg, time < 24 hr, route oral; details: in vivo
[26] = system: Homo sapiens; assay: AUC (0 to infinity) in patient (7 patients) with renal insufficiency at 250 mg, po assessed as hydroxy flutamide administered as single dose by gas chromatography; type: ADME, organism-based; design: dose 250 mg, route oral, time infinity; details: in vivo
[27] = system: Homo sapiens; assay: Renal clearance in patient (7 patients) with renal insufficiency assessed as hydroxy flutamide at 250 mg, po administered as single dose by gas chromatography; type: ADME, organism-based, Kidney; details: in vivo; outline: as §1
[28] = Cmax in patient (3 patients) with renal insufficiency at 250 mg, po administered as single dose by gas chromatography; type: ADME, organism-based; design: dose 250 mg, route oral; details: human, in vivo
[29] = AUClast in patient (3 patients) with renal insufficiency at 250 mg, po administered as single dose by gas chromatography; type: ADME, organism-based; design: dose 250 mg, time 0 - last, route oral; details: human, in vivo
[30] = system: Homo sapiens; assay: Cmax in patient (3 patients) with renal insufficiency assessed as hydroxy flutamide at 250 mg, po administered as single dose by gas chromatography; type: ADME, organism-based; design: dose 250 mg, route oral; details: in vivo
[31] = system: Homo sapiens; assay: Tmax in patient (3 patients) with renal insufficiency assessed as hydroxy flutamide at 250 mg, po administered as single dose by gas chromatography; type: ADME, organism-based; details: in vivo; outline: as §1
[32] = system: Homo sapiens; assay: AUC (0 to 96 hrs) in patient (3 patients) with renal insufficiency at 250 mg, po assessed as hydroxy flutamide administered as single dose by gas chromatography; type: ADME, organism-based; design: dose 250 mg, time < 96 hr, route oral; details: in vivo

Compound: CC(C)C(=O)Nc1ccc([N+](=O)[O-])c(C(F)(F)F)c1 [FLUTAMIDE]
- AUClast [1]: 6843 ng·h/mL
- Tmax [2]: 1 h
- AUC(0-t) at 24 h [3]: 107 ng·h/mL
- Tmax [4]: 3 h
- AUC [5]: 5821 ng·h/mL
- AUC [6]: 6499 ng·h/mL
- Time [7]: 56 h
- Tmax [8]: 1 h
- Drug recovery [9]: 0 mg
- Tmax [10]: 1 h
- AUC [11]: 5434 ng·h/mL
- Time [12]: 43 h
- beta t1/2 [13]: 8 h
- CL [14]: 21 mL/min
- Tmax [15]: 1.4 h
- AUC(0-t) at 96 h [16]: 96.4 ng·h/mL
- Cmax [17]: 1070 ng/mL
- Time [18]: 46 h
- CL [19]: 0.36 mL/min
- Cmax [20]: 20.9 ng/mL
- Tmax [21]: 1.7 h
- AUC(0-t) at 96 h [22]: 59.8 ng·h/mL
- Activity [23]: 144 IU/L
- Tmax [24]: 2.3 h
- AUC [25]: 4663 ng·h/mL
- AUC [26]: 4993 ng·h/mL
- CL [27]: 0.3 mL/min
- Cmax [28]: 41 ng/mL
- AUC(0-t) [29]: 74 ng·h/mL
- Cmax [30]: 902 ng/mL
- Tmax [31]: 3 h
- AUC [32]: 6907 ng·h/mL
